Results from paper PMC3911823 (The FEBS journal, 2011).
Where a chain is given by its changes, count along the chain named.

Assays:
P450 2B4 wild type = biological target: T1, P450 2B4 wild type (Oryctolagus cuniculus, UniProt P00178); test: Inhibition of 7-EFC O-deethylation by imidazole inhibitors; format: biochemical, rabbit (Oryctolagus cuniculus)
T1 sequence (P00178 with tags, fused parts or gaps limits assumed): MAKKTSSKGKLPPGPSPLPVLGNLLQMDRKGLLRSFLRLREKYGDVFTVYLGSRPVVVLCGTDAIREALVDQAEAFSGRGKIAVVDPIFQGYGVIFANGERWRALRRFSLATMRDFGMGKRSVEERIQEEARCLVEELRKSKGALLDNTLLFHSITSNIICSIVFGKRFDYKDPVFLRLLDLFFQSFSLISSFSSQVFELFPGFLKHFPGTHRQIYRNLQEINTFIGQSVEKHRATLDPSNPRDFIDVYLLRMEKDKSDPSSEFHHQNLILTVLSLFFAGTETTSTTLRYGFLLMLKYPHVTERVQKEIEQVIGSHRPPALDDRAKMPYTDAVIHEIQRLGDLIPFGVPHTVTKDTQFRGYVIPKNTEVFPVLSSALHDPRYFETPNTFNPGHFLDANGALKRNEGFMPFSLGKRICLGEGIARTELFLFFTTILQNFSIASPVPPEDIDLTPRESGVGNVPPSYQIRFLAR

P450 2B4 H172A [1] = biological target: T2, P450 2B4 H172A (Oryctolagus cuniculus, UniProt P00178, H172A); test: as above; format: biochemical, rabbit (Oryctolagus cuniculus)
T2 sequence (P00178 with tags, fused parts or gaps H172A limits assumed): T1 sequence (P00178 with tags, fused parts or gaps limits assumed) with H153A

P450 2B4 H172Q [2] = biological target: T3, P450 2B4 H172Q (Oryctolagus cuniculus, UniProt P00178, H172Q); test: as above; format: biochemical, rabbit (Oryctolagus cuniculus)
T3 sequence (P00178 with tags, fused parts or gaps H172Q limits assumed): T1 sequence (P00178 with tags, fused parts or gaps limits assumed) with H153Q

P450 2B4 L437A = biological target: T4, P450 2B4 L437A (Oryctolagus cuniculus, UniProt P00178, L437A); test: as above; format: biochemical, rabbit (Oryctolagus cuniculus); details: rabbit, pH 7.4, probe 7-EFC (50 μM), O-deethylation
T4 sequence (P00178 with tags, fused parts or gaps L437A limits assumed): T1 sequence (P00178 with tags, fused parts or gaps limits assumed) with L418A

P450 2B4 E474D [3] = biological target: T5, P450 2B4 E474D (Oryctolagus cuniculus, UniProt P00178, E474D); test: as above; format: biochemical, rabbit (Oryctolagus cuniculus)
T5 sequence (P00178 with tags, fused parts or gaps E474D limits assumed): T1 sequence (P00178 with tags, fused parts or gaps limits assumed) with E455D

P450 2B4 E474Q = biological target: T6, P450 2B4 E474Q (Oryctolagus cuniculus, UniProt P00178, E474Q); test: as above; format: biochemical, rabbit (Oryctolagus cuniculus)
T6 sequence (P00178 with tags, fused parts or gaps E474Q limits assumed): T1 sequence (P00178 with tags, fused parts or gaps limits assumed) with E455Q

P450 2B4 H172F [4] = biological target: T7, P450 2B4 H172F (Oryctolagus cuniculus, UniProt P00178, H172F); test: Spectral binding titration of imidazole ligands; parameters: species or system rabbit (Oryctolagus cuniculus); details: 2B4 H172F versus wild type
T7 sequence (P00178 with tags, fused parts or gaps H172F limits assumed): T1 sequence (P00178 with tags, fused parts or gaps limits assumed) with H153F
Procedure, shortened: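 Protein was the His-tagged 2B4dH construct (single mutants or wild type), expressed in TOPP3 cells and Ni-NTA purified. Spectra 350–700 nm recorded after serial 5 μl additions of 100 μM 4-CPI or bifonazole. Ks came from a tight-binding equation fit, and the 4-CPI/bifonazole Ks ratio was calculated.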

P450 2B4 H172A [5] = biological target: T2, P450 2B4 H172A; format: biochemical, rabbit (Oryctolagus cuniculus)
P450 2B4 H172Q [6] = biological target: T3, P450 2B4 H172Q; format: biochemical, rabbit (Oryctolagus cuniculus)
P450 2B4 mutants = format: biochemical, rabbit (Oryctolagus cuniculus); details: each mutant except the inactive H172F
P450 2B4 H172F [7] = biological target: T7, P450 2B4 H172F
P450 2B4 H172F [8] = biological target: T7, P450 2B4 H172F; remark: listed apart in the source
P450 2B4 E474D [9] = biological target: T5, P450 2B4 E474D; format: biochemical, rabbit (Oryctolagus cuniculus)

Row | SMILES | IC50 (P450 2B4 wild type) | IC50 (P450 2B4 H172A [1]) | IC50 (P450 2B4 H172Q [2]) | IC50 at 10 min (P450 2B4 L437A) | IC50 (P450 2B4 E474D [3]) | IC50 (P450 2B4 E474Q) | Ks (spectral dissociation constant) higher than wild type 2B4 (P450 2B4 H172F [4]) | decrease (change) in kcat versus wild type (P450 2B4 H172A [5]) | decrease (change) in kcat versus wild type (P450 2B4 H172Q [6]) | change in KM versus wild type (P450 2B4 mutants) | substrate turnover (activity) (P450 2B4 H172F [7]) | kcat (P450 2B4 H172F [8]) | decrease (change) in kcat versus wild type (P450 2B4 E474D [9])
1 | c1ccc(-c2ccc(C(c3ccccc3)n3ccnc3)cc2)cc1 (stereo not drawn) [Bifonazole, bifonazole] | 900 nM | 580 nM | 760 nM | 50 nM | 620 nM | 810 nM | ~ 20 times |  |  |  |  |  | 
2 | COc1ccc2c(C(F)(F)F)cc(=O)oc2c1 [7-MFC, 7-methoxy-4-(trifluoromethyl)coumarin] |  |  |  |  |  |  |  | ~ 2 fold | ~ 2 fold | < 2 fold | inactive | 0 s⁻¹ | 
3 | CCOc1ccc2c(C(F)(F)F)cc(=O)oc2c1 [7-EFC, 7-ethoxy-4-(trifluoromethyl)coumarin] |  |  |  |  |  |  |  |  |  |  | inactive | 0 s⁻¹ | > 20 fold
